Measured values collected from several papers.
Lines come from different studies, so protocols differ.
RIPK1: Receptor-interacting serine/threonine-protein kinase 1 (RIPK1, Homo sapiens, UniProt Q13546)
Maoa: Amine oxidase [flavin-containing] A (Maoa, Rattus norvegicus, UniProt P21396)
AMY2: Pancreatic alpha-amylase (AMY2, Sus scrofa, UniProt P00690)
PADI3: Protein-arginine deiminase type-3 (PADI3, Homo sapiens, UniProt Q9ULW8)
GAK: Cyclin-G-associated kinase (GAK, Homo sapiens, UniProt O14976)
KRAS G12C: GTPase KRas (KRAS, Homo sapiens, UniProt P01116, G12C)
Genome polyprotein protease: Genome polyprotein, protease (Hepatitis C virus genotype 1b, UniProt Q9WMX2)

The remaining activity of Cc1ccc(C(=O)Nc2ccc(CN3CCN(C)CC3)c(C(F)(F)F)c2)cc1C#Cc1cnc2cccnn12 is reported as 86% (RIPK1; enzyme activity, inhibitor; 23.5 nM).
For Cn1c2c(c3ccc(Cl)c(Cl)c31)C(C#N)C1(CCNCC1)NC2=O (racemic), the ΔTm was 0.9 °C (Serine/threonine-protein kinase DCLK1 (DCLK1, Homo sapiens, UniProt O15075); thermal stability, DSF; 10 µM).
NCc1ccc(F)cc1 gave a Km of 174 µM (Maoa; enzyme activity, substrate; pH 7.5).
The inhibition of Cc1cc(NS(=O)(=O)c2ccc(N=NN(C)O)cc2)no1 is reported as 10.5% (AMY2; enzyme activity, inhibitor; 20 µg/mL).
N=C(CF)NCCC[C@H](NC(=O)c1ccccc1)c1nn[nH]n1 gave a kinact/KI of 7.25 M⁻¹ s⁻¹ (PADI3; enzyme activity, inhibitor).
COc1cc2nccc(Nc3cccc(C(C)=O)c3)c2cc1OC has a ΔTm of 1.3 °C (GAK; thermal stability, DSF; 10 µM).
The inhibition of Cc1cccc(N(O)N=Nc2ccc(S(=O)(=O)Nc3nccs3)cc2)c1 is reported as 31.6% (AMY2; enzyme activity, inhibitor; 120 µg/mL).
With FC(F)(F)Oc1cccc(-c2cnc3ccc(-c4ccncc4)nn23)c1 the activity vs control was 67% (Eukaryotic translation initiation factor 2-alpha kinase 3 (EIF2AK3, Homo sapiens, UniProt Q9NZJ5); enzyme activity, inhibitor, radiometric; 5 µM).
CC(C)(C)n1nnc([C@H](CCCNC(=N)CF)NC(=O)c2ccccc2C(=O)O)n1 has a kinact/KI of 261 M⁻¹ s⁻¹ (PADI3; enzyme activity, inhibitor).
With CCCN(O)N=Nc1ccc(S(=O)(=O)Nc2onc(C)c2C)cc1 the inhibition was 26.3% (AMY2; enzyme activity, inhibitor; 20 µg/mL).
With C=CC(=O)Nc1cccc(-c2noc([C@@]3(C)CCCc4sc(N)c(C#N)c43)n2)c1 the kinact was 0.000306 s⁻¹ (KRAS G12C; cell-free assay, inhibitor).
With N=C(CCl)NCCC[C@H](NC(=O)c1ccc(-c2ccccc2)cc1)c1nn[nH]n1 the kinact/KI was 131 M⁻¹ s⁻¹ (PADI3; enzyme activity, inhibitor).
O=c1oc2c(O)c(O)cc3c(=O)oc4c(O)c(O)cc1c4c23 has an IC90 of less than 10000 nM (Genome polyprotein protease; enzyme activity, inhibitor, fluorescence).
The inhibition of O=S(=O)(Nc1nccs1)c1ccc(N=NN(O)c2ccccc2)cc1 is reported as 42.1% (AMY2; enzyme activity, inhibitor; 180 µg/mL).
For Cc1ccc(C(=O)NCc2ccsc2)cc1C#Cc1cn(C(C)C)c2ncnc(N)c12, the activity vs control was 30% (RIPK1; enzyme activity, inhibitor; 1 µM).
CC(C)(C)n1nnc([C@H](CCCNC(=N)CCl)NC(=O)c2ccccc2C(=O)O)n1 has a kinact/KI of 292 M⁻¹ s⁻¹ (PADI3; enzyme activity, inhibitor).
The remaining signal of Nc1ncnc2occ(-c3ccc(NC(=O)Nc4cc(C(F)(F)F)ccc4F)cc3)c12 is reported as 41% (GAK; cell-free assay, inhibitor; 20 µM).
COc1cc(Nc2ncnc3ccc(C(F)(F)F)cc23)cc(OC)c1 gave a ΔTm of 0.7 °C (GAK; thermal stability, DSF; 10 µM).
CN1CCN(C(=O)c2ccc3cc(CCNc4ccnc5ccc(C#N)cc45)ccc3c2)CC1 gave a kon of 939000 M⁻¹ s⁻¹ (Cyclin-dependent kinase 19, with cyclin C (CDK19, Homo sapiens, UniProt Q9BWU1); binding, TR-FRET).
For FC(F)(F)c1cccc(Nc2ccnc3ccc(C(F)(F)F)cc23)c1, the ΔTm was 1.3 °C (GAK; thermal stability, DSF; 10 µM).
With Cc1noc(NS(=O)(=O)c2ccc(N=NN(C)O)cc2)c1C the inhibition was 26.3% (AMY2; enzyme activity, inhibitor; 60 µg/mL).
N=C(CF)NCCC[C@H](NC(=O)c1ccc(-c2ccccc2)cc1)c1nn[nH]n1 has a kinact/KI of 5.08 M⁻¹ s⁻¹ (PADI3; enzyme activity, inhibitor).
The IC90 of O=C1O[C@H]2[C@@H]3OC(=O)c4cc(O)c(O)c(O)c4-c4c(O)c(O)c5oc(=O)c6c(c(O)c(O)c7oc(=O)c4c5c76)-c4c(cc(O)c(O)c4O)C(=O)OC[C@H]3OC(O)[C@@H]2OC(=O)c2cc(O)c(O)c(O)c2-c2c1cc(O)c(O)c2O (mixture of isomers) is reported as roughly 2500 nM (Genome polyprotein protease; enzyme activity, inhibitor, fluorescence).
For COc1ccc(Nc2ccnc3ccc(C(F)(F)F)cc23)cc1OC, the ΔTm was 3.4 °C (GAK; thermal stability, DSF; 10 µM).
C=CC(=O)Nc1ccc(-c2noc([C@@]3(C)CCCc4sc(N)c(C#N)c43)n2)cc1 has a kinact of 0.00011 s⁻¹ (KRAS G12C; cell-free assay).
The ΔTm of COc1ccc(Nc2ncnc3ccc(C(F)(F)F)cc23)cc1 is reported as 0.3 °C (GAK; thermal stability, DSF; 10 µM).
With Cc1ccc(N(O)N=Nc2ccc(S(=O)(=O)Nc3cc(C)on3)cc2)cc1 the inhibition was 26.3% (AMY2; enzyme activity, inhibitor; 60 µg/mL).
COc1cc(C=CC(=O)CC(c2ccc([N+](=O)[O-])cc2)n2ccnc2)ccc1O (stereo not shown) gave an inhibition of 52.7% (AMY2; enzyme activity, inhibitor, absorbance; 1.25 µg/mL).
The Km of NCc1ccc(Br)cc1 is reported as 34 µM (Maoa; enzyme activity, substrate; pH 7.5).
CCCOc1ccc(OC)c(F)c1C(=O)c1ccc(C(=O)N[C@@H]2CNC[C@H]2NC(=O)c2ccc3[nH]ncc3c2)cc1 has a remaining activity of 7% (Serine/threonine-protein kinase MRCK beta (CDC42BPB, Homo sapiens, UniProt Q9Y5S2); enzyme activity, inhibitor; 0.75 µM).
CS(=O)(=O)c1ccc(Nc2ccnc3ccc(C(F)(F)F)cc23)cc1 has a ΔTm of 0.2 °C (GAK; thermal stability, DSF; 10 µM).
CCCN(O)N=Nc1ccc(S(=O)(=O)Nc2nccs2)cc1 gave an inhibition of 68.4% (AMY2; enzyme activity, inhibitor; 300 µg/mL).
The ΔTm of COc1cc(Nc2ccnc3ccc(C(C)(C)C)cc23)cc(OC)c1OC is reported as 5.2 °C (GAK; thermal stability, DSF; 10 µM).
The kinact of C=CC(=O)N1CCN(c2cccc(-c3noc([C@@]4(C)CCCc5sc(N)c(C#N)c54)n3)c2)CC1 is reported as 8.33e-05 s⁻¹ (KRAS G12C; cell-free assay, inhibitor).
For N=C(CCl)NCCC[C@H](NC(=O)c1ccccc1C(=O)O)c1nn[nH]n1, the kinact/KI was 207 M⁻¹ s⁻¹ (PADI3; enzyme activity, inhibitor).
With N#Cc1ccccc1Nc1ccnc2ccc(C(F)(F)F)cc12 the ΔTm was 0.6 °C (GAK; thermal stability, DSF; 10 µM).
The inhibition of Cc1cc(NS(=O)(=O)c2ccc(N=NN(O)c3ccccc3)cc2)no1 is reported as 73.7% (AMY2; enzyme activity, inhibitor; 300 µg/mL).
